Assay results from publication PMC11516114 (Protein Science : A Publication of the Protein Society, 2024).
Where two headings read alike, the source gives them in different places.

Tests used:
wild-type HIF-2α PAS-B [1] = target: T1, wild-type HIF-2α PAS-B (Homo sapiens, UniProt Q99814); test: Isothermal titration calorimetry; assay type: binding
Procedure, shortened: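 Human HIF-2α PAS-B (residues 240–350), expressed with a cleavable His6-Gβ1 tag, purified by Ni2+ affinity, TEV cleavage, a second Ni2+ pass and size exclusion. ITC run at 25°C with protein (250–300 μM) titrated into 20 μM test compound: 25 injections, 250 s spacing, 350 rpm. Protein-into-buffer heats were subtracted.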

wild-type HIF-2α PAS-B [2] = target: T1, wild-type HIF-2α PAS-B; conditions: previously measured, ref Key et al. [2009]; cited from earlier work

T1 sequence (Q99814 240-350): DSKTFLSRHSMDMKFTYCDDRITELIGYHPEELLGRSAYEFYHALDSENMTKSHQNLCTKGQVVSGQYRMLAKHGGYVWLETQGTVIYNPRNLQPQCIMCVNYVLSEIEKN

Row | SMILES | Kd (wild-type HIF-2α PAS-B [1]) [µM] | Kd (wild-type HIF-2α PAS-B [2]) [µM]
1 | O=[N+]([O-])c1cc(C(F)(F)F)ccc1NCc1ccsc1 [THS-017, 2‐nitro‐N‐[(thiophen‐3‐yl)methyl]‐4‐(trifluoromethyl)aniline] | 0.6 ± 0.06 | 0.59 ± 0.05
2 | O=[N+]([O-])c1cc(C(F)(F)F)ccc1NCc1ccco1 [THS-020, N‐[(furan‐2‐yl)methyl]‐2‐nitro‐4‐(trifluoromethyl)aniline] | 1.35 ± 0.11 | 1.5 ± 0.7
